Source: ChEMBL document CHEMBL2321702, “Synthesis and antimalarial efficacy of two-carbon-linked, artemisinin-derived trioxane dimers in combination with known antimalarial drugs” (J Med Chem, 2013)

How the values were obtained:
Mus musculus = assay: Toxicity in po dosed C57BL/6J mouse infected with Plasmodium berghei ANKA assessed as average body weight gain measured on day 3 (reference value: 7.7 g); type: organism-based; conditions: in vivo
Plasmodium berghei [1] = assay: Antimalarial activity against Plasmodium berghei ANKA infected in C57BL/6J mouse assessed as suppression of blood parasitemia level at 150 mg/kg, po measured on day 3 relative to vehicle-treated control; type: functional
In short: (§1)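 Single-dose oral monotherapy without adjuvant, at 120 or 150 mg/kg, given by gavage 24 h after infecting male C57BL/6J mice (four per group) with 2×10^7 P. berghei ANKA-parasitized erythrocytes. Blood parasitemia was measured on day 3 relative to vehicle controls. Survival was recorded over a 60-day study.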

Plasmodium berghei [2] = assay: Antimalarial activity against Plasmodium berghei ANKA infected in C57BL/6J mouse assessed as suppression of blood parasitemia level at 6 mg/kg, po measured on day 3 relative to vehicle-treated control in presence of lumefantrine; type: functional
In short: (§2)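 P. berghei ANKA infection (2×10^7 parasitized erythrocytes) in male C57BL/6J mice, four per group. A single oral dose was given 24 h post-infection: trioxane 6 mg/kg plus lumefantrine 18 mg/kg. Day-3 blood parasitemia was compared with vehicle mice, and survival was tracked up to 60 days.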

Plasmodium berghei [3] = assay: Antimalarial activity against Plasmodium berghei ANKA infected in C57BL/6J mouse assessed as suppression of blood parasitemia level at 6 mg/kg, po measured on day 3 relative to vehicle-treated control in presence of mefloquine; type: functional
In short: (§3)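 Male C57BL/6J mice (5 weeks old, about 20 g; four per group) were infected with P. berghei ANKA (2×10^7 parasitized erythrocytes). After 24 h, each received a single 200 μL oral gavage of trioxane 6 mg/kg plus mefloquine hydrochloride 18 mg/kg in 7:3 Tween:EtOH diluted with water. Blood parasitemia was read on day 3, and survival was followed to day 60 against untreated mice.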

Plasmodium berghei [4] = assay: Antimalarial activity against Plasmodium berghei ANKA infected in C57BL/6J mouse assessed as suppression of blood parasitemia level at 6 mg/kg, po measured on day 3 relative to vehicle-treated control in presence of mef-HCl; type: functional; in short: as §3
Plasmodium berghei [5] = assay: Antimalarial activity against Plasmodium berghei ANKA infected in C57BL/6J mouse assessed as average survival time at 6 mg/kg, po in presence of lumefantrine (reference value: 8.8 days); type: functional; in short: as §2
Plasmodium berghei [6] = assay: Antimalarial activity against Plasmodium berghei ANKA infected in C57BL/6J mouse assessed as average survival time at 150 mg/kg, po (reference value: 8.8 days); type: functional; in short: as §1
Plasmodium berghei [7] = assay: Antimalarial activity against Plasmodium berghei ANKA infected in C57BL/6J mouse assessed as average survival time at 6 mg/kg, po in presence of Mef-HCl (reference value: 7.3 days); type: functional; in short: as §3
Plasmodium berghei [8] = assay: Antimalarial activity against Plasmodium berghei ANKA infected in C57BL/6J mouse assessed as average survival time at 6 mg/kg, po in presence of mefloquine (reference value: 8.8 days); type: functional; in short: as §3
Plasmodium berghei [9] = assay: Antimalarial activity against Plasmodium berghei ANKA infected in C57BL/6J mouse assessed as suppression of blood parasitemia level at 120 mg/kg, po measured on day 3 relative to vehicle-treated control; type: functional; in short: as §1
Plasmodium berghei [10] = assay: Antimalarial activity against Plasmodium berghei ANKA infected in C57BL/6J mouse assessed as average survival time at 120 mg/kg, po (reference value: 7.3 days); type: functional; in short: as §1

| SMILES | Activity (Plasmodium berghei [2]) | Activity (Plasmodium berghei [3]) | Activity (Plasmodium berghei [4]) | MST (Plasmodium berghei [5]) | MST (Plasmodium berghei [7]) | MST (Plasmodium berghei [8]) | also measured |
| --- | --- | --- | --- | --- | --- | --- | --- |
| C#CCO/N=C(/C[C@H]1O[C@@H]2O[C@@]3(C)CC[C@H]4[C@H](C)CC[C@@H]([C@H]1C)[C@@]24OO3)[C@H]1O[C@@H]2O[C@@]3(C)CC[C@H]4[C@H](C)CC[C@@H]([C@H]1C)[C@@]24OO3 | >99.9% | >99.9% | >99.9% | 60 days | 60 days | – | Activity (Mus musculus): 12 g; Activity (Plasmodium berghei [1]): >99.9%; MST (Plasmodium berghei [6]): 46.8 days |
| C[C@H]1[C@@H](/C(C[C@H]2O[C@@H]3O[C@@]4(C)CC[C@H]5[C@H](C)CC[C@@H]([C@H]2C)[C@@]35OO4)=N\OC(=O)N(C)C)O[C@@H]2O[C@@]3(C)CC[C@H]4[C@H](C)CC[C@@H]1[C@@]24OO3 | – | – | >99.9% | – | – | – | – |
| CC(=O)O/N=C(/C[C@H]1O[C@@H]2O[C@@]3(C)CC[C@H]4[C@H](C)CC[C@@H]([C@H]1C)[C@@]24OO3)[C@H]1O[C@@H]2O[C@@]3(C)CC[C@H]4[C@H](C)CC[C@@H]([C@H]1C)[C@@]24OO3 | – | – | >99.9% | – | – | – | – |
| COP(=O)(OC)O/N=C(/C[C@H]1O[C@@H]2O[C@@]3(C)CC[C@H]4[C@H](C)CC[C@@H]([C@H]1C)[C@@]24OO3)[C@H]1O[C@@H]2O[C@@]3(C)CC[C@H]4[C@H](C)CC[C@@H]([C@H]1C)[C@@]24OO3 | – | – | >99.9% | – | 56 days | – | – |
| CCOP(=O)(OCC)O/N=C(/C[C@H]1O[C@@H]2O[C@@]3(C)CC[C@H]4[C@H](C)CC[C@@H]([C@H]1C)[C@@]24OO3)[C@H]1O[C@@H]2O[C@@]3(C)CC[C@H]4[C@H](C)CC[C@@H]([C@H]1C)[C@@]24OO3 | – | – | >99.9% | – | 21.5 days | – | – |
| CO/N=C(\C[C@H]1O[C@@H]2O[C@@]3(C)CC[C@H]4[C@H](C)CC[C@@H]([C@H]1C)[C@@]24OO3)[C@H]1O[C@@H]2O[C@@]3(C)CC[C@H]4[C@H](C)CC[C@@H]([C@H]1C)[C@@]24OO3 | – | >99.9% | – | – | – | 37 days | – |
| C[C@H]1[C@@H](/C(C[C@H]2O[C@@H]3O[C@@]4(C)CC[C@H]5[C@H](C)CC[C@@H]([C@H]2C)[C@@]35OO4)=N\OCC2CC2)O[C@@H]2O[C@@]3(C)CC[C@H]4[C@H](C)CC[C@@H]1[C@@]24OO3 | – | >99.9% | – | – | – | 41 days | – |
| C[C@H]1[C@@H](/C(C[C@H]2O[C@@H]3O[C@@]4(C)CC[C@H]5[C@H](C)CC[C@@H]([C@H]2C)[C@@]35OO4)=N\OC(C)(C)C)O[C@@H]2O[C@@]3(C)CC[C@H]4[C@H](C)CC[C@@H]1[C@@]24OO3 | – | >99.9% | – | – | – | – | – |
| C[C@H]1[C@@H](C(=O)C[C@H]2O[C@@H]3O[C@@]4(C)CC[C@H]5[C@H](C)CC[C@@H]([C@H]2C)[C@@]35OO4)O[C@@H]2O[C@@]3(C)CC[C@H]4[C@H](C)CC[C@@H]1[C@@]24OO3 | – | – | >99.9% | – | – | – | – |
| C[C@H]1[C@@H](/C(C[C@H]2O[C@@H]3O[C@@]4(C)CC[C@H]5[C@H](C)CC[C@@H]([C@H]2C)[C@@]35OO4)=N\O)O[C@@H]2O[C@@]3(C)CC[C@H]4[C@H](C)CC[C@@H]1[C@@]24OO3 | – | – | >99.9% | – | 52.5 days | – | – |
| CO/N=C(/C[C@H]1O[C@@H]2O[C@@]3(C)CC[C@H]4[C@H](C)CC[C@@H]([C@H]1C)[C@@]24OO3)[C@H]1O[C@@H]2O[C@@]3(C)CC[C@H]4[C@H](C)CC[C@@H]([C@H]1C)[C@@]24OO3 | >99.9% | >99.9% | >99.9% | 26.3 days | 60 days | 49 days | Activity (Mus musculus): 10.7 g; Activity (Plasmodium berghei [1]): 98%; MST (Plasmodium berghei [6]): 8.3 days |
| C=CCO/N=C(/C[C@H]1O[C@@H]2O[C@@]3(C)CC[C@H]4[C@H](C)CC[C@@H]([C@H]1C)[C@@]24OO3)[C@H]1O[C@@H]2O[C@@]3(C)CC[C@H]4[C@H](C)CC[C@@H]([C@H]1C)[C@@]24OO3 | >99.9% | >99.9% | >99.9% | 41.3 days | 40.3 days | 49 days | Activity (Plasmodium berghei [1]): >99%; Activity (Plasmodium berghei [9]): >99.9%; MST (Plasmodium berghei [6]): 46.8 days; MST (Plasmodium berghei [10]): 40.3 days |
| CO[C@H]1O[C@@H]2O[C@@]3(C)CC[C@H]4[C@H](C)CC[C@@H]([C@H]1C)[C@@]24OO3 [ARTEMETHER] | >99.9% | >99.9% | >99.9% | 19 days | 40 days | – | – |
